Test results as given in ChEMBL document CHEMBL3813636, “Toward discovery of mutant EGFR inhibitors; Design, synthesis and in vitro biological evaluation of potent 4-arylamino-6-ureido and thioureido-quinazoline derivatives” (Bioorg Med Chem, 2016).
Blank lines part the entries; values can stand above or below the compound they belong to. Active and inactive are the calls of the source. The calls are words filed in the database; no cut-off is given here.

Tests used:
[1] = molecular target: T1, Epidermal growth factor receptor (Homo sapiens, UniProt P00533); conditions: PC-9, at 10 µM
[2] = Antiproliferative activity against gefitinib-sensitive human PC9 cells assessed as cell viability after 72 hrs by cell titer-glo luminescence assay; type: functional, cell-based; conditions: PC-9, 72 h
[3] = tested on: Epidermal growth factor receptor (Homo sapiens), P00533 [UNDEFINED MUTATION]; conditions: PC9/GR4, at 10 µM
[4] = molecular target: T1, Epidermal growth factor receptor; conditions: PC-9, at 10 µM; remark: listed apart in the source
[5] = molecular target: T1, Epidermal growth factor receptor; experiment: Inhibition of recombinant human EGFR expressed in baculovirus by fluorescence based assay
[6] = tested on: Epidermal growth factor receptor (Homo sapiens), P00533 [UNDEFINED MUTATION]; conditions: PC9/GR4, at 10 µM; remark: listed apart in the source
[7] = Antiproliferative activity against gefitinib-resistant human PC9/GR4 cells expressing Del19/T790M double mutant assessed as cell viability after 72 hrs by cell titer-glo luminescence assay; type: functional, cell-based; conditions: PC9/GR4, 72 h
[8] = molecular target: Receptor tyrosine-protein kinase erbB-2 (Homo sapiens, UniProt P04626); experiment: Inhibition of His-tagged human recombinant Her2 (676 to 1255 residues) expressed in baculovirus by fluorescence based assay
Chain of Receptor tyrosine-protein kinase erbB-2 (P04626 whole entry, the tested form may be a part): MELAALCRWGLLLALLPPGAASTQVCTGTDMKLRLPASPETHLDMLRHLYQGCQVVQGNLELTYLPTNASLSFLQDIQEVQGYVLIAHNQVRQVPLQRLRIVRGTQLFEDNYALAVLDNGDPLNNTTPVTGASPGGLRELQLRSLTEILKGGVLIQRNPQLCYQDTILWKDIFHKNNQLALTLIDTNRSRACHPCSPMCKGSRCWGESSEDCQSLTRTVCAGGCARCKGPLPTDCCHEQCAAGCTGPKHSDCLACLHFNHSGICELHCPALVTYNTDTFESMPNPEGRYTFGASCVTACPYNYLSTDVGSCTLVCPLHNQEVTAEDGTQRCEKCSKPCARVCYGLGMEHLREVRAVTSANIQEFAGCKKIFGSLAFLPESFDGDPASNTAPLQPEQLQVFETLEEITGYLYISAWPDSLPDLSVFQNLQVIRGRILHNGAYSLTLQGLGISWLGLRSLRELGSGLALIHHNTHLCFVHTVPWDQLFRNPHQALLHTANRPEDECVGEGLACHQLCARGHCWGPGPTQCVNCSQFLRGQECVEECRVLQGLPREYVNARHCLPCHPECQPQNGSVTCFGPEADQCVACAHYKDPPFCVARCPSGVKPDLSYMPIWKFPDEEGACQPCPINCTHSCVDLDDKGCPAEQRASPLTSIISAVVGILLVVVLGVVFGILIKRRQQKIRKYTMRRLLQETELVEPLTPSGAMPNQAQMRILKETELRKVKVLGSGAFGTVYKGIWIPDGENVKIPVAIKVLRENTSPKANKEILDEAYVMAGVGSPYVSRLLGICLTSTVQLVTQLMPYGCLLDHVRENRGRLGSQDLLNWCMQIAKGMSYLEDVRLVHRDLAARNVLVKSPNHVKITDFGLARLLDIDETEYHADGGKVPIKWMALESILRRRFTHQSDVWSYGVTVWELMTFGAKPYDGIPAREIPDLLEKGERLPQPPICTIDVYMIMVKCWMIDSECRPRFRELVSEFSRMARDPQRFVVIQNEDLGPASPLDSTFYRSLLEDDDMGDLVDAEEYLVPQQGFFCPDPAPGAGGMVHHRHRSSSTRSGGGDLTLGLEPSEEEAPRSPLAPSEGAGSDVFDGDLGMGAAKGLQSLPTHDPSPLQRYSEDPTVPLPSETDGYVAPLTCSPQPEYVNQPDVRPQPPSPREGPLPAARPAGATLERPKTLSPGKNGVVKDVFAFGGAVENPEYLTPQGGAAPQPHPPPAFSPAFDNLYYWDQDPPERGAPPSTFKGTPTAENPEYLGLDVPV
In short: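 Her2 kinase activity was measured with an outsourced kinase-profiling service. It used a fluorescence-based coupled-enzyme format that exploits the differing sensitivity of phosphorylated and non-phosphorylated peptide substrates to proteolytic cleavage.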

[9] = Potency index, ratio of gefitinib IC50 to compound IC50 for human PC9/GR4 cells expressing Del19/T790M double mutant; type: functional
[10] = Cytotoxicity against human BT474 cells expressing Her2 assessed as reduction in cell viability after 72 hrs by cell titer-glo luminescence assay; type: functional, cell-based; conditions: BT-474, 72 h
[11] = tested on: Epidermal growth factor receptor (Homo sapiens), P00533 [L858R,T790M]; experiment: Inhibition of EGFR L858R/T790M double mutant (unknown origin) expressed in mouse BaF/3 cells assessed as cell growth inhibition at 10 uM after 72 hrs by MTS assay; type: cell-based
In short: (§1)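 Ba/F3 cells carrying the listed double-mutant EGFR were exposed to 10 uM compound, and growth was read by MTS assay as percent growth relative to DMSO-treated cells. Experiments were repeated at least three times.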

[12] = tested on: Epidermal growth factor receptor (Homo sapiens), P00533 [UNDEFINED MUTATION]; experiment: Inhibition of EGFR Del19/T790M double mutant (unknown origin) expressed in mouse BaF/3 cells assessed as cell growth inhibition at 10 uM after 72 hrs by MTS assay; type: cell-based
In short: as §1

Compound: NC(=O)Nc1ccc2ncnc(Nc3ccc(F)c(Cl)c3)c2c1
inhibition [1]: Active
IC50 [2]: 0.961 µM
inhibition [3]: Active
inhibition [4]: Active
IC50 [5]: 0.000854 µM
inhibition [6]: Active
IC50 [7]: 21.7 µM

Compound: O=C(NCCN1CCCCC1)Nc1ccc2ncnc(Nc3ccc(F)c(Cl)c3)c2c1
IC50 [5]: 0.00106 µM

Compound: O=C(NCCN1CCCCC1)Nc1ccc2ncnc(Nc3cccc(Br)c3)c2c1
IC50 [5]: 0.000772 µM

Compound: O=C(NCCN1CCOCC1)Nc1ccc2ncnc(Nc3ccc(F)c(Cl)c3)c2c1
IC50 [5]: 0.00292 µM

Compound: CS(=O)(=O)CCNCc1ccc(-c2ccc3ncnc(Nc4ccc(OCc5cccc(F)c5)c(Cl)c4)c3c2)o1 [LAPATINIB]
IC50 [10]: 0.031 µM

Compound: O=C(NCCN1CCOCC1)Nc1ccc2ncnc(Nc3cccc(Br)c3)c2c1
IC50 [5]: 0.00143 µM

Compound: Fc1ccc(Nc2ncnc3ccc(NC(=S)NCCN4CCOCC4)cc23)cc1Cl
IC50 [5]: 0.00225 µM

Compound: S=C(NCCN1CCOCC1)Nc1ccc2ncnc(Nc3ccc(Cl)cc3)c2c1
IC50 [5]: 0.00506 µM

Compound: CC(=O)Nc1ccc2ncnc(Nc3ccc(F)c(Cl)c3)c2c1
inhibition [1]: Active
IC50 [2]: 0.225 µM
inhibition [3]: Active
inhibition [4]: Active
IC50 [5]: 0.000662 µM
inhibition [6]: Active
IC50 [7]: 12.6 µM

Compound: O=C(NCCN1CCCCC1)Nc1ccc2ncnc(Nc3ccc(OCc4cccc(F)c4)c(Cl)c3)c2c1
inhibition [1]: Active
IC50 [8]: 0.0192 µM
Ratio IC50 [9]: 8
IC50 [10]: 0.76 µM
growth inhibition (GI) [11]: Active
IC50 [2]: 1.58 µM
inhibition [3]: Active
inhibition [4]: Active
inhibition [6]: Active
growth inhibition (GI) [12]: Active
IC50 [7]: 2.16 µM

Compound: S=C(NCCN1CCOCC1)Nc1ccc2ncnc(Nc3cccc(Br)c3)c2c1
IC50 [5]: 0.00181 µM

Compound: Fc1ccc(Nc2ncnc3ccc(NC(=S)NCCN4CCCCC4)cc23)cc1Cl
IC50 [5]: 0.0037 µM

Compound: C#Cc1cccc(Nc2ncnc3ccc(NC(N)=O)cc23)c1
IC50 [5]: 0.00222 µM

Compound: Fc1ccc(Nc2ncnc3ccc(NC(=S)NCCCN4CCOCC4)cc23)cc1Cl
IC50 [5]: < 0.000495 µM

Further lines, with some results ahead:

inhibition [1]: Active
IC50 [8]: 0.0406 µM
growth inhibition (GI) [11]: Active
inhibition [3]: Active
inhibition [4]: Active
inhibition [6]: Active
growth inhibition (GI) [12]: Active
Compound: Fc1cccc(COc2ccc(Nc3ncnc4ccc(NC(=S)NCCN5CCCCC5)cc34)cc2Cl)c1
Ratio IC50 [9]: 3
IC50 [10]: 0.34 µM
IC50 [2]: 2.16 µM
IC50 [7]: 5.7 µM

inhibition [1]: Active
IC50 [8]: 0.0323 µM
growth inhibition (GI) [11]: Active
inhibition [3]: Active
inhibition [4]: Active
IC50 [5]: 0.00396 µM
inhibition [6]: Active
growth inhibition (GI) [12]: Active
Compound: CC(=O)Nc1ccc2ncnc(Nc3ccc(OCc4cccc(F)c4)c(Cl)c3)c2c1
IC50 [10]: 0.057 µM
IC50 [2]: 0.662 µM
IC50 [7]: 8.31 µM

IC50 [8]: 0.0331 µM
IC50 [5]: 0.00226 µM
Compound: Fc1cccc(COc2ccc(Nc3ncnc4ccc(NC(=S)NCCN5CCOCC5)cc34)cc2Cl)c1

IC50 [8]: 0.0121 µM
IC50 [5]: 0.0015 µM
Compound: Fc1cccc(COc2ccc(Nc3ncnc4ccc(NC(=S)NCCCN5CCOCC5)cc34)cc2Cl)c1

IC50 [8]: 0.0268 µM
IC50 [5]: 0.00203 µM
Compound: NC(=O)Nc1ccc2ncnc(Nc3ccc(OCc4cccc(F)c4)c(Cl)c3)c2c1

IC50 [5]: 0.00204 µM
Compound: C#Cc1cccc(Nc2ncnc3ccc(NC(C)=O)cc23)c1

IC50 [5]: 0.000803 µM
Compound: NC(=O)Nc1ccc2ncnc(Nc3ccc(Br)cc3)c2c1

IC50 [5]: 0.00905 µM
Compound: S=C(NCCN1CCOCC1)Nc1ccc2ncnc(Nc3ccc(Cl)c(Cl)c3)c2c1
